Data: article PMC12334608 (Nature Communications, 2025)
Changes are numbered by the printed parent chain.

Experiments:
ACOX-1.1(N437A) = biological target: T1, ACOX-1.1(N437A) (Caenorhabditis elegans, UniProt O62140, N437A); assay: Enzyme-coupled kinetic assay, ACOX-1.1; assay type: biochemical, C. elegans
T1 sequence (O62140 1-674 N437A): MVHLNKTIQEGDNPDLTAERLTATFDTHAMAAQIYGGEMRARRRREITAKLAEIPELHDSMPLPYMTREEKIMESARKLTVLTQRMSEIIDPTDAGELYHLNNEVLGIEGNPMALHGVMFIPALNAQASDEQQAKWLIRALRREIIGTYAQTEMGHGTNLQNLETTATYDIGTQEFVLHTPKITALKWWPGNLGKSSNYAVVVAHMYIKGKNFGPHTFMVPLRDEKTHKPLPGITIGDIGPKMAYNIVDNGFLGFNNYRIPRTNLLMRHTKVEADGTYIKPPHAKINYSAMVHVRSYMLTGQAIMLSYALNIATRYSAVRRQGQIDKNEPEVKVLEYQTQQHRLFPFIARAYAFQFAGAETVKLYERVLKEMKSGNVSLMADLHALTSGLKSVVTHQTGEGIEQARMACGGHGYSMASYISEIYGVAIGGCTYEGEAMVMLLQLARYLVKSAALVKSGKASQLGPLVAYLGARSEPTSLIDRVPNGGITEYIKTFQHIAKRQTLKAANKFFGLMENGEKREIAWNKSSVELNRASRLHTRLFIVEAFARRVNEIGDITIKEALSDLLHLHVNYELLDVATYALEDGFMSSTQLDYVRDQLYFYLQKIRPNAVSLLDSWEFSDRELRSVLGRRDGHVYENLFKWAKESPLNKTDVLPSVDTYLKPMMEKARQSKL

[1] = biological target: aspartate transcarbamoylase; details: read-out: KD of the high-affinity ATP site; ATP-activated aspartate transcarbamoylase; cited from earlier work
ACOX-1.1 [2] = biological target: T2, ACOX-1.1 (Caenorhabditis elegans, UniProt O62140); assay: Enzyme-coupled kinetic assay, wild-type ACOX-1.1 as purified; assay type: biochemical, C. elegans
T2 sequence (O62140 1-674): T1 sequence (O62140 1-674 N437A) with A437N

ACOX-1.1(H396G) = assay: Enzyme-coupled kinetic assay, ACOX-1.1; assay type: biochemical, C. elegans; details: 10 μM FAD, various ATP
Method in brief: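 Coupled H2O2 assay on a plate reader using the mutant enzyme (250 nM final). […] Peroxide was coupled through 4-aminoantipyrine (0.82 mM final), phenol (10.6 mM final) and peroxidase, read at 500 nm. Substrate was 25 µM lauroyl-CoA in 50 mM Tris-HCl pH 7.5, 150 mM NaCl, 10 mM MgCl2. Initial rate was taken over a 30 s window at 25–26 °C.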

ACOX-1.1 [3] = biological target: T2, ACOX-1.1; assay: ATP hydrolysis by HPLC; assay type: biochemical, C. elegans; details: 1 h incubation
ACOX-1.1(R343A) = biological target: T3, ACOX-1.1(R343A) (Caenorhabditis elegans, UniProt O62140, R343A); assay: Enzyme-coupled kinetic assay, ACOX-1.1; assay type: biochemical, C. elegans; details: varying ATP
T3 sequence (O62140 1-674 R343A): T1 sequence (O62140 1-674 N437A) with R343A, A437N

SMILES: Nc1ncnc2c1ncn2[C@@H]1O[C@H](COP(=O)(O)OP(=O)(O)OP(=O)(O)O)[C@@H](O)[C@H]1O [ATP]
- response of enzyme activity to ATP (ACOX-1.1(N437A)): did not respond to ATP
- Kd [1]: 100 to 200 µM
- EC50 (ACOX-1.1 [2]): 249 µM
- response of enzyme activity to ATP (ACOX-1.1(H396G)): do not respond to ATP
- hydrolysis of ATP by ACOX-1.1 (ACOX-1.1 [3]): not hydrolyzed by ACOX-1.1
- influence of ATP on the activity of the enzyme (ACOX-1.1(R343A)): no influence on the activity of the enzyme
